The record followed here is ChEMBL document CHEMBL4219028, “Development of Protein Degradation Inducers of Androgen Receptor by Conjugation of Androgen Receptor Ligands and Inhibitor of Apoptosis Protein Ligands” (J Med Chem, 2018).

Active and inactive are the calls of the source. No cut-off for these calls is given here.

Assay [1] has as its target T1, Androgen receptor/Baculoviral IAP repeat-containing protein 2 (Homo sapiens, UniProt P10275+Q13490). Nature of the assay: Induction of AR/cIAP1 interaction in human 22Rv1 cells assessed as ubiquitin proteasome system mediated androgen receptor protein degradation at 1 to 3 uM after 6 hrs by Western blot analysis. In kind it is cell-based. The gist of the method:
(§1)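 22Rv1 cells were treated with compound, or with separate ligands (30 μM or 3 μM each), for 6 h. Lysates in SDS buffer (0.1 M Tris pH 8.0, 1% SDS) were normalized by BCA, run on SDS-PAGE and immunoblotted. AR/GAPDH ratio was normalized to vehicle as 100. DC50 is the concentration giving 50% AR reduction; means ± SD, n = 3; t-test against vehicle.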
Target sequence in this assay (Q13490 whole entry, looked up, one chain of several): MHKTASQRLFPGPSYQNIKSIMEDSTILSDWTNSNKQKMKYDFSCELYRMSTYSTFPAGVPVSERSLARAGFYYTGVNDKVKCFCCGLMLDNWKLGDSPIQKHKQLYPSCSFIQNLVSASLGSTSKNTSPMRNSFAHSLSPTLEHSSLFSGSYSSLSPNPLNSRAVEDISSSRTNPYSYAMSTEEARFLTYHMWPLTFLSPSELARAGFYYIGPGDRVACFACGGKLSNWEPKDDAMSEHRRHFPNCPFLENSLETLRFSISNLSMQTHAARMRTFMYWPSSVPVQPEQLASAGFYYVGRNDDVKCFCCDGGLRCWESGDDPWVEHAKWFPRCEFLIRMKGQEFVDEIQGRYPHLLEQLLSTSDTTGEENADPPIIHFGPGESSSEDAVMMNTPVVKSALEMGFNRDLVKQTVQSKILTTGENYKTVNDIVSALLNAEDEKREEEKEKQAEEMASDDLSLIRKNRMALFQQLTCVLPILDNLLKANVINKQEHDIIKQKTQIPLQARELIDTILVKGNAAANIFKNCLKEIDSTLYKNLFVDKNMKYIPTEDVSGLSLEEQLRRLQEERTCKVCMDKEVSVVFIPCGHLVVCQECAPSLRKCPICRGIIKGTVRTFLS

Assay [2] concerns the target T2, Androgen receptor (Homo sapiens, UniProt P10275).
T2 sequence (P10275 whole entry): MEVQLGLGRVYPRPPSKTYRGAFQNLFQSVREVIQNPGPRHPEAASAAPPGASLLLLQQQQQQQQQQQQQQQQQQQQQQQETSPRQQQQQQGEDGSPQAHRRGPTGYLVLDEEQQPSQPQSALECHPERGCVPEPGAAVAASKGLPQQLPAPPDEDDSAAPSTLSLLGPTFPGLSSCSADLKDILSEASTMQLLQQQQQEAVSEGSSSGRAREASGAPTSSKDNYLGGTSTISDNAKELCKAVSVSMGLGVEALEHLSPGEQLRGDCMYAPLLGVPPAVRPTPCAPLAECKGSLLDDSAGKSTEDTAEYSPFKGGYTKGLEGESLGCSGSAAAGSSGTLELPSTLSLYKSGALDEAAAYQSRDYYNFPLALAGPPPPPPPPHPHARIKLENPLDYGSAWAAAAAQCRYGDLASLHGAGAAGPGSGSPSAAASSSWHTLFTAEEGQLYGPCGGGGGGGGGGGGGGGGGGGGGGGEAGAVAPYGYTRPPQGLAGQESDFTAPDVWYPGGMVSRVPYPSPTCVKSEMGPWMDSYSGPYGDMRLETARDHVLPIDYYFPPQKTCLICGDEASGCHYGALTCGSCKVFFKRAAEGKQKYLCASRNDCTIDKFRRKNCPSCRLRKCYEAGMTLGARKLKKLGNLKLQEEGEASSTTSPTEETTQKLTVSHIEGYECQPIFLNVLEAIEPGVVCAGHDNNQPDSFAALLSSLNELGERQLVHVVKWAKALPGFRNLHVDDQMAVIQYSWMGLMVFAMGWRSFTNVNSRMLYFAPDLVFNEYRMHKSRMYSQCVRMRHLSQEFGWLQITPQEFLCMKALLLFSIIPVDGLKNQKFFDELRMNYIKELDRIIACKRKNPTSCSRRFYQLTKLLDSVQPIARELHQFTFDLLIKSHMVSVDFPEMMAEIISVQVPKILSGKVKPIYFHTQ
Put plainly: Displacement of [17-alpha-methyl-H-3] mibolerone from wild-type androgen receptor (unknown origin) expressed in human Freestyle293F cells measured after 3 hrs. In kind it is cell-based. In outline: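 Wild-type AR was expressed in FreeStyle293F cells (pcDNA3.1, 48 h, 37 °C, 8% CO2). Cells were lysed in TEGM buffer (pH 7.2, molybdate, DTT) by freeze–thaw, and the supernatant from 228,000g spin was used. Lysate was incubated with 3 nM (final) [3H]mibolerone plus compound at 4 °C for 3 h. Bound and free were separated by dextran/charcoal and bound counts gave % inhibition; IC50 from three experiments.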

The target of assay [3] is T1, Androgen receptor/Baculoviral IAP repeat-containing protein 2. Put plainly: Induction of AR/cIAP1 interaction in human 22Rv1 cells assessed as ubiquitin proteasome system mediated androgen receptor protein degradation by Western blot analysis. (In general: A western blot detects proteins with antibodies after separation by electrophoresis.)
Target sequence in this assay (Q13490 whole entry, one chain of several): as the sequence (Q13490 whole entry, looked up, one chain of several) above
The target is the same in assay [4]. Put plainly: Induction of AR/cIAP1 interaction in human 22Rv1 cells assessed as ubiquitin proteasome system mediated androgen receptor protein degradation after 6 hrs by Western blot analysis. In kind it is cell-based. In outline:
as §1
Target sequence in this assay (Q13490 whole entry, looked up, one chain of several): as the sequence (Q13490 whole entry, looked up, one chain of several) above

Assay [5] shares this target. Put plainly: Induction of AR/cIAP1 interaction in human 22Rv1 cells assessed as ubiquitin proteasome system mediated androgen receptor protein degradation at 30 uM after 6 hrs by Western blot analysis. The assay is classed as cell-based. The gist of the method: as §1
Target sequence in this assay (Q13490 whole entry, looked up, one chain of several): as the sequence (Q13490 whole entry, looked up, one chain of several) above
Assay [6] addresses T2, Androgen receptor. Put plainly: Binding affinity to androgen receptor (unknown origin). The gist of the method:
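Wild-type AR expressed by transfection of FreeStyle293F cells (48 h shaking at 37 °C), then lysed by freeze-thaw in TEGM buffer (pH 7.2, molybdate, DTT). Cleared lysate incubated with [3H]mibolerone (final 3 nM) plus test compound at 4 °C for 3 h. Bound and free separated by dextran/charcoal, bound counted, and % inhibition calculated. IC50 taken from three separate experiments.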

In assay [7] the target is T1, Androgen receptor/Baculoviral IAP repeat-containing protein 2. Put plainly: Induction of AR/cIAP1 interaction in human 22Rv1 cells assessed as ubiquitin proteasome system mediated androgen receptor protein degradation at 30 uM in presence of methyl (2S)-2-(((2S,3R)-3-amino-2-hydroxy-4-phenylbutanoyl)amino)-4-methylpentanoate after 6 hrs by Western blot analysis. In kind it is cell-based. The gist of the method: as §1
Target sequence in this assay (Q13490 whole entry, looked up, one chain of several): as the sequence (Q13490 whole entry, looked up, one chain of several) above

Assay [8] shares this target. Put plainly: Induction of AR/cIAP1 interaction in human 22Rv1 cells assessed as ubiquitin proteasome system mediated androgen receptor protein degradation at 3 uM in presence of N-((1S)-1-Cyclohexyl-2-((2S)-2-(4-(3-methoxybenzoyl)-1,3-thiazol-2-yl)pyrrolidin-1-yl)-2-oxoethyl)-N2-methyl-L-alaninamide after 6 hrs by Western blot analysis. The assay is classed as cell-based. The gist of the method: as §1
Target sequence in this assay (Q13490 whole entry, looked up, one chain of several): as the sequence (Q13490 whole entry, looked up, one chain of several) above

Assay [9] shares this target. Put plainly: Induction of AR/cIAP1 interaction in human 22Rv1 cells assessed as ubiquitin proteasome system mediated androgen receptor protein degradation at 3 uM after 6 hrs by Western blot analysis. In kind it is cell-based. In outline: as §1
Target sequence in this assay (Q13490 whole entry, looked up, one chain of several): as the sequence (Q13490 whole entry, looked up, one chain of several) above
The target is the same in assay [10]. Nature of the assay: Induction of AR/cIAP1 interaction in human 22Rv1 cells assessed as ubiquitin proteasome system mediated androgen receptor protein degradation at 3 uM in presence of 1-benzyl-4-(4-cyanophenyl)-2,5-dimethyl-1H-pyrrole-3-carbonitrile after 6 hrs by Western blot analysis. The assay is classed as cell-based. The gist of the method: as §1

Turning to `CN[C@@H](C)C(=O)N[C@H](C(=O)N1CCC[C@H]1c1nc(C(=O)c2cccc(OCCOCCOCCOCCCc3ccc(Cn4c(C)c(C#N)c(-c5ccc(C#N)cc5)c4C)cc3)c2)cs1)C1CCCCC1`, in assay [1], the outcome was Active.

Turning to `Cc1c(C#N)c(-c2ccc(C#N)cc2)c(C)n1Cc1ccc(C(=O)NCCOCCOCCOCCNC(=O)[C@H](CC(C)C)NC(=O)[C@@H](O)[C@H](N)Cc2ccccc2)cc1`, the IC50 in assay [2] worked out at 27 nM. For the same molecule, the DC50 in assay [3] was 21600 nM. In addition, the MED in assay [4] is 30 µM. Besides, the result in assay [5] was Active.

Take `CN[C@@H](C)C(=O)N[C@H](C(=O)N1CCC[C@H]1c1nc(C(=O)c2cccc(OCCOc3cccc(OCCOc4ccc(Cn5c(C)c(C#N)c(-c6ccc(C#N)cc6)c5C)cc4)c3)c2)cs1)C1CCCCC1`: the outcome in [1] was inactive.

Consider `Cc1nn(-c2ccc(C#N)c(C(F)(F)F)c2)c(C)c1Cc1ccc(C(=O)NCCOCCOCCOCCNC(=O)[C@H](CC(C)C)NC(=O)[C@@H](O)[C@H](N)Cc2ccccc2)cc1`, for which the 50% inhibitory concentration (IC50) in [2] came out at 190 nM. For the same molecule, the DC50 in assay [3] turned out to be 11700 nM.

Take `CN[C@@H](C)C(=O)N[C@H](C(=O)N1CCC[C@H]1c1nc(C(=O)c2cccc(OCCOCCOCCOCC#Cc3ccc(Cn4c(C)c(C#N)c(-c5ccc(C#N)cc5)c4C)cc3)c2)cs1)C1CCCCC1`: the result in [1] was Active.

As to `Cc1nn(-c2ccc(C#N)c(Cl)c2)c(C)c1CCc1ccc(C(=O)O)cc1`, the 50% inhibitory concentration (IC50) in assay [6] was 53 nM.

Turning to `Cc1nn(-c2ccc(C#N)cc2Cl)c(C)c1Cc1ccc(C(=O)NCCOCCOCCOCCNC(=O)[C@H](CC(C)C)NC(=O)[C@@H](O)[C@H](N)Cc2ccccc2)cc1`, in assay [2], the IC50 is above 10000 nM. In assay [3], the DC50 was above 30000 nM.

In the case of `CN[C@@H](C)C(=O)N[C@H](C(=O)N1CCC[C@H]1c1nc(C(=O)c2cccc(OCCOc3ccc(OCCOc4ccc(Cn5c(C)c(C#N)c(-c6ccc(C#N)cc6)c5C)cc4)cc3)c2)cs1)C1CCCCC1`, the result in assay [1] was inactive.

On to `Cc1c(C#N)c(-c2ccc(C#N)cc2)c(C)n1Cc1ccccc1`, for which the result in [7] and in assay [8] was inactive.

`Cc1c(C#N)c(-c2ccc(C#N)cc2)c(C)n1Cc1ccc(C(=O)O)cc1` yielded an IC50 in [6] of 1.4 nM.

As to `Cc1nn(-c2ccc(C#N)c(Cl)c2)c(C)c1CCc1ccc(C(=O)NCCOCCOCCOCCNC(=O)[C@H](CC(C)C)NC(=O)[C@@H](O)[C@H](N)Cc2ccccc2)cc1`, in assay [2], the IC50 turned out to be 190 nM. Also, the DC50 in [3] was found to be 20500 nM.

With `CN[C@@H](C)C(=O)N[C@H](C(=O)N1CCC[C@H]1c1nc(C(=O)c2cccc(OCCOCCOCCOc3ccc(Cn4c(C)c(C#N)c(-c5ccc(C#N)cc5)c4C)cc3)c2)cs1)C1CCCCC1`, the result in [9] was Active.

As for `CN[C@@H](C)C(=O)N[C@H](C(=O)N1CCC[C@H]1c1nc(C(=O)c2cccc(OCCOc3ccccc3OCCOc3ccc(Cn4c(C)c(C#N)c(-c5ccc(C#N)cc5)c4C)cc3)c2)cs1)C1CCCCC1`, in assay [1], the outcome was inactive.

Turning to `CN[C@@H](C)C(=O)N[C@H](C(=O)N1CCC[C@H]1c1nc(C(=O)c2cccc(OCCOCCOCCOCCOc3ccccc3Cn3c(C)c(C#N)c(-c4ccc(C#N)cc4)c3C)c2)cs1)C1CCCCC1`, in [1], the outcome was inactive.

In the case of `CN[C@@H](C)C(=O)N[C@H](C(=O)N1CCC[C@H]1c1nc(C(=O)c2cccc(OC)c2)cs1)C1CCCCC1`, the result in assay [10] was inactive.

In the case of `CN[C@@H](C)C(=O)N[C@H](C(=O)N1CCC[C@H]1C(=O)N[C@H](C(=O)NCCOCCOCCOCCNC(=O)c1ccc(Cn2c(C)c(C#N)c(-c3ccc(C#N)cc3)c2C)cc1)C(c1ccccc1)c1ccccc1)C1CCCCC1`, the MED in assay [4] was 20 µM.

With `CN[C@@H](C)C(=O)N[C@H](C(=O)N1CCC[C@H]1c1nc(C(=O)c2cccc(OCCOCCOCCNC(=O)c3ccc(Cn4c(C)c(C#N)c(-c5ccc(C#N)cc5)c4C)cc3)c2)cs1)C1CCCCC1`, in [4], the MED stood at 3 µM. The outcome in assay [1] was Active.

With `CN[C@@H](C)C(=O)N[C@H](C(=O)N1CCC[C@H]1c1nc(C(=O)c2cccc(OCCOCCOCCOCCOc3cccc(Cn4c(C)c(C#N)c(-c5ccc(C#N)cc5)c4C)c3)c2)cs1)C1CCCCC1`, the outcome in assay [1] was Active.

As to `CC(C)C[C@H](NC(=O)[C@@H](O)[C@H](N)Cc1ccccc1)C(=O)NCCOCCOCCOCCNC(=O)c1ccc(S(=O)(=O)CC(C)(O)C(=O)Nc2ccc(C#N)c(C(F)(F)F)c2)cc1` (some centres undefined), the IC50 in assay [2] worked out at 1100 nM. In addition, in [3], the DC50 is above 30000 nM.

Regarding `CN[C@@H](C)C(=O)N[C@H](C(=O)N1CCC[C@H]1c1nc(C(=O)c2cccc(OCCOCCOCCOCCOCCOc3ccc(Cn4c(C)c(C#N)c(-c5ccc(C#N)cc5)c4C)cc3)c2)cs1)C1CCCCC1`, the result in [9] was Active.

One may read the IC50 as the point on the concentration scale where inhibition reaches its midpoint. The low end stands for inhibition by little substance, the high end for a need for much substance. A word on the DC50: it is the concentration giving 50% degradation.
